Laboratory results from ChEMBL document CHEMBL1123589, “Phenylpiperazine-based radiopharmaceuticals for brain imaging. 3. Synthesis and evaluation of radioiodinated 1-alkyl-4-phenylpiperazines” (J Med Chem, 1987).

What was measured:
Details in all cases: in vivo
Rattus norvegicus [1] = experiment: The biodistribution of the [125I]-labeled compound in rats after intravenous injection was evaluated in adrenal at 0.25 hrs; value ranges from 0.22-0.37 (ID.kg/g); type: ADME, organism-based
Summary of the method: (§1)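 Male Sprague-Dawley rats (250–300 g) under ether anesthesia were given an iv injection of no-carrier-added 125I-labelled agent (10–15 μCi in 0.1 mL saline). The agent was iodinated with chloramine-T in acetate buffer and purified by C-18 HPLC. Groups of N = 3 were killed at 0.25, 1 and 4 h. Blood and tissues were weighed and γ-counted. Values are % ID·kg/g, mean (range).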

Rattus norvegicus [2] = experiment: The biodistribution of the [125I]-labeled compound in rats after intravenous injection was evaluated in adrenal at 1.00 hrs; value ranges from 0.12-0.19 (ID.kg/g); type: ADME, organism-based; summary of the method: as §1
Rattus norvegicus [3] = experiment: The biodistribution of the [125I]-labeled compound in rats after intravenous injection was evaluated in adrenal at 4.00 hrs; value ranges from 0.11-0.13 (ID.kg/g); type: ADME, organism-based; summary of the method: as §1
Rattus norvegicus [4] = experiment: The biodistribution of the [125I]-labeled compound in rats after intravenous injection was evaluated in blood at 0.25 hrs (ID.kg/g); type: ADME, organism-based; summary of the method: as §1
Rattus norvegicus [5] = experiment: The biodistribution of the [125I]-labeled compound in rats after intravenous injection was evaluated in blood at 1.00 hrs (ID.kg/g); type: ADME, organism-based; summary of the method: as §1
Rattus norvegicus [6] = experiment: The biodistribution of the [125I]-labeled compound in rats after intravenous injection was evaluated in blood at 4.00 hrs (ID.kg/g); type: ADME, organism-based; summary of the method: as §1
Rattus norvegicus [7] = experiment: The biodistribution of the [125I]-labeled compound in rats after intravenous injection was evaluated in heart at 0.25 hrs; value ranges from 0.10-0.11 (ID.kg/g); type: ADME, organism-based; summary of the method: as §1
Rattus norvegicus [8] = experiment: The biodistribution of the [125I]-labeled compound in rats after intravenous injection was evaluated in muscle at 0.25 hrs; value ranges from 0.06-0.07 (ID.kg/g); type: ADME, organism-based, Muscle tissue
Summary of the method: (§2)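 Male Sprague-Dawley rats (250–300 g) under ether anesthesia given iv 0.1 mL saline containing 10–15 μCi of NCA ¹²⁵I-labeled agent (chloramine-T iodination, HPLC-purified). Groups of 3 killed at 0.25, 1 and 4 h. Blood and tissues excised, weighed and γ-counted. Values are mean (range) of % injected dose × body mass (kg) per gram of tissue.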

Rattus norvegicus [9] = experiment: The biodistribution of the [125I]-labeled compound in rats after intravenous injection was evaluated in muscle at 1.00 hrs; value ranges from 0.03-0.05 (ID.kg/g); type: ADME, organism-based, Muscle tissue; summary of the method: as §2
Rattus norvegicus [10] = experiment: The biodistribution of the [125I]-labeled compound in rats after intravenous injection was evaluated in muscle at 4.00 hrs (ID.kg/g); type: ADME, organism-based, Muscle tissue; summary of the method: as §2
Rattus norvegicus [11] = experiment: The biodistribution of the [125I]-labeled compound in rats after intravenous injection was evaluated in thyroid at 0.25 hrs (ID.kg/g); type: ADME, organism-based, Thyroid gland; summary of the method: as §2
Rattus norvegicus [12] = experiment: The biodistribution of the [125I]-labeled compound in rats after intravenous injection was evaluated in thyroid at 4.00 hrs; value ranges from 2.48-3.53 (ID.kg/g); type: ADME, organism-based, Thyroid gland; summary of the method: as §2
Rattus norvegicus [13] = experiment: The biodistribution of the [125I]-labeled compound in rats after intravenous injection was evaluated in brain at 0.25 hrs; value ranges from 0.19-0.26 (ID.kg/g); type: ADME, organism-based
Rattus norvegicus [14] = experiment: The biodistribution of the [125I]-labeled compound in rats after intravenous injection was evaluated in thyroid at 1.00 hrs value ranges from 2.04-2.76( ID.kg/g); type: ADME, organism-based, Thyroid gland; summary of the method: as §2
Rattus norvegicus [15] = experiment: The biodistribution of the [125I]-labeled compound in rats after intravenous injection was evaluated in fat at 0.25 hr; value ranges from 0.07-0.09 (ID.kg/g); type: ADME, organism-based, Adipose tissue; summary of the method: as §1
Rattus norvegicus [16] = experiment: The biodistribution of the [125I]-labeled compound in rats after intravenous injection was evaluated in brain at 1.00 hrs; (ID.kg/g); type: ADME, organism-based; summary of the method: as §1
Rattus norvegicus [17] = experiment: The biodistribution of the [125I]-labeled compound in rats after intravenous injection was evaluated in brain at 4.00 hrs (ID.kg/g); type: ADME, organism-based; summary of the method: as §1
Rattus norvegicus [18] = experiment: The biodistribution of the [125I]-labeled compound in rats after intravenous injection was evaluated in fat at 1.00 hrs; value ranges from 0.08-0.12 (ID.kg/g); type: ADME, organism-based, Adipose tissue; summary of the method: as §1
Rattus norvegicus [19] = experiment: The biodistribution of the [125I]-labeled compound in rats after intravenous injection was evaluated in fat at 4.00 hrs; value ranges from 0.06-0.07 (ID.kg/g); type: ADME, organism-based, Adipose tissue; summary of the method: as §1
Rattus norvegicus [20] = experiment: The biodistribution of the [125I]-labeled compound in rats after intravenous injection was evaluated in kidney at 4.00 hrs; value ranges from 0.14-0.21 (ID.kg/g); type: ADME, organism-based
Summary of the method: (§3)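 Male Sprague-Dawley rats (250–300 g), under ether anesthesia, given 10–15 μCi of the NCA ¹²⁵I-labeled agent iv in 0.1 mL saline. Groups of N = 3 were killed at 0.25, 1 or 4 h. Blood and tissues were removed, weighed and counted in a γ-well scintillation counter. Values are mean % ID·kg/g (range).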

Rattus norvegicus [21] = experiment: The biodistribution of the [125I]-labeled compound in rats after intravenous injection was evaluated in liver at 0.25 hr; value ranges from 0.24-0.40 (ID.kg/g); type: ADME, organism-based; summary of the method: as §3
Rattus norvegicus [22] = experiment: The biodistribution of the [125I]-labeled compound in rats after intravenous injection was evaluated in liver at 4.00 hrs; value ranges from 0.19-0.21 (ID.kg/g); type: ADME, organism-based; summary of the method: as §3
Rattus norvegicus [23] = experiment: The biodistribution of the [125I]-labeled compound in rats after intravenous injection was evaluated in lung at 0.25 hrs (ID.kg/g); type: ADME, organism-based; summary of the method: as §3
Rattus norvegicus [24] = experiment: The biodistribution of the [125I]-labeled compound in rats after intravenous injection was evaluated in lung at 1.00 hrs (ID.kg/g); type: ADME, organism-based; summary of the method: as §3
Rattus norvegicus [25] = experiment: The biodistribution of the [125I]-labeled compound in rats after intravenous injection was evaluated in lung at 4.00 hrs (ID.kg/g); type: ADME, organism-based; summary of the method: as §3
Rattus norvegicus [26] = experiment: The biodistribution of the [125I]-labeled compound in rats after intravenous injection was evaluated in liver at 1.00 hrs; value ranges from 0.27-0.47 (ID.kg/g); type: ADME, organism-based; summary of the method: as §3
Rattus norvegicus [27] = experiment: The biodistribution of the [125I]-labeled compound in rats after intravenous injection was evaluated in heart at 4.00 hrs; value ranges from 0.12-0.14 (ID.kg/g); type: ADME, organism-based; summary of the method: as §3
Rattus norvegicus [28] = experiment: The biodistribution of the [125I]-labeled compound in rats after intravenous injection was evaluated in kidney at 0.25 hr; value ranges from 0.31-0.38 (ID.kg/g); type: ADME, organism-based; summary of the method: as §3
Rattus norvegicus [29] = experiment: The biodistribution of the [125I]-labeled compound in rats after intravenous injection was evaluated in kidney at 1.00 hrs; value ranges from 0.28-0.33 (ID.kg/g); type: ADME, organism-based; summary of the method: as §3
Rattus norvegicus [30] = experiment: The biodistribution of the [125I]-labeled compound in rats after intravenous injection was evaluated in heart at 1.00 hrs; value ranges from 0.11-0.13 (ID.kg/g); type: ADME, organism-based; summary of the method: as §1

CN1CCN(c2ccc(I)cc2)CC1
Biodistribution (Rattus norvegicus [1]): 0.37%
Biodistribution (Rattus norvegicus [2]): 0.19%
Biodistribution (Rattus norvegicus [3]): 0.13%
Biodistribution (Rattus norvegicus [4]): 0.04 % ID·kg/g
Biodistribution (Rattus norvegicus [5]): 0.04%
Biodistribution (Rattus norvegicus [6]): 0.02 % ID·kg/g
Biodistribution (Rattus norvegicus [7]): 0.11%
Biodistribution (Rattus norvegicus [8]): 0.07%
Biodistribution (Rattus norvegicus [9]): 0.05%
Biodistribution (Rattus norvegicus [10]): 0.02 %ID·kg/g
Biodistribution (Rattus norvegicus [11]): 0.96%
Biodistribution (Rattus norvegicus [12]): 3.53%
Biodistribution (Rattus norvegicus [13]): 0.26%
Biodistribution (Rattus norvegicus [14]): 2.76%
Biodistribution (Rattus norvegicus [15]): 0.09%
Biodistribution (Rattus norvegicus [16]): 0.05%
Biodistribution (Rattus norvegicus [17]): 0.05%
Biodistribution (Rattus norvegicus [18]): 0.12%
Biodistribution (Rattus norvegicus [19]): 0.07%
Biodistribution (Rattus norvegicus [20]): 0.21%
Biodistribution (Rattus norvegicus [21]): 0.4%
Biodistribution (Rattus norvegicus [22]): 0.21%
Biodistribution (Rattus norvegicus [23]): 0.22%
Biodistribution (Rattus norvegicus [24]): 0.2%
Biodistribution (Rattus norvegicus [25]): 0.09%
Biodistribution (Rattus norvegicus [26]): 47%
Biodistribution (Rattus norvegicus [27]): 0.14%
Biodistribution (Rattus norvegicus [28]): 0.38%
Biodistribution (Rattus norvegicus [29]): 0.33%
Biodistribution (Rattus norvegicus [30]): 0.13%
